From PubChem
DENV2 CPE – DENV2-induced cell death inhibition. DENV2-infected cells, cytopathic effect rescue, plate reader. CPE inhibition, % at 9.99 µM. 350,000 tested, 1.7% active; in the data active means CPE inhibition above about 20%, passing the limit was not always enough; inconclusive means no clear call, values can overlap the other calls; tested in BHK-21 cells
CFTR F508del cor – correctors of CFTR F508del function in bronchial epithelial cells. activity (quench increase), % at 7.58 µM. 350,000 tested, 0.36% active. CFBE cells, YFP halide quenching; stimulated with forskolin plus potentiator P3; % fluorescence drop versus neutral controls;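 active means mean added fluorescence quench of at least 8% versus neutral control, with both replicates also reaching 8%; inconclusive means only one of the mean or replicate conditions met; inactive means mean below 8% and not both replicates reaching 8%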;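 further: cells transiently co-express mutant CFTR-F508del with the halide-sensitive YFP; corrector assay measuring rescue of mutant channel to the surface after 24 h compound exposure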
PGC1a acetyl inh – lowers PGC1a acetylation signal in U2OS cells | AlphaScreen anti-acetyl-lysine; with virally co-expressed GCN5 acetyltransferase | inhibition, % at 15.6 µM | 350,000 tested, 0.17% active | AID 651687;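 active means every replicate shows inhibition of at least 40%; inconclusive means mean inhibition at least 40% but some replicate below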
XiGFP reactiv – reactivates the inactive X chromosome in mouse fibroblasts. XiGFP mouse fibroblasts, % GFP-positive cells imaging, 3 d; cells co-treated with 5-aza-dC sensitizer; scaled so ellipticine positive control = 100%. activation, % at 7.58 µM. 360,000 tested, 0.055% active;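 active means mean normalized replicate activation at least 10% and every replicate at or above 10%; inconclusive means only one of the two criteria met; inactive means mean below 10% and not all replicates reach 10%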
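System: XiGFP fibroblasts, SV40-immortalized. Medium: DMEM plus 5-aza-dC sensitizer. Doses: single point. Timing: 3 d treatment, 15 min room-temperature fixation. Control set: ellipticine 6 µM.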
FN deposition inh – fibronectin deposition inhibition. AH1F fibroblasts, Alexa488-fibronectin deposition fluorescence, overnight. inhibition, % at 12.6 µM. 350,000 tested, 0.086% active. AID 743247;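 active means mean inhibition across replicates of 30% or more, regardless of how many single replicates reach that level; inconclusive means mean under 30% yet at least half of replicates reach 30%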
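Schedule: 1 h cell adhesion before compound, then overnight fibronectin incubation; test system: AH1F fibroblast monolayer depositing Alexa488-labelled fibronectin into matrix; quantity: 10000 AH1F cells per well; probe or stimulus: fluorescent fibronectin at 24 nM final; signal: fluorescence, ex 485 nm, em 525 nm; evaluation: percent inhibition as loss of matrix-bound fibronectin fluorescence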
Cneo AK release – causes C. neoformans cell lysis; adenylate kinase release luminescence, 4 h; normalised: neutral wells 0, clomiphene wells 100; lysis activity, % at 15 µM; 360,000 tested, 0.2% active;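 active means mean lysis activity across replicates of at least 80%, whatever share of replicates individually reach that level; inactive means mean lysis activity below 80%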
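Schedule: static 4 h at 37 °C with compound, 1 h detection; system: C. neoformans cells; benchmarks: Clomiphene as positive control; buffer or medium: fresh YPD medium; measure: luminescence rise reflecting yeast cell lysis; measured by: luminescent adenylate kinase detection reagent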
A number is an active result; . = inactive; ? = inconclusive; / = no result shown. Shown are actives, neighbours in structure and some others; about 1.9% of the full set was active somewhere.

SMILES	DENV2 CPE	CFTR F508del cor	PGC1a acetyl inh	XiGFP reactiv	FN deposition inh	Cneo AK release
Cc1cc(Cl)c2oc(C(=O)N(C)CCCN3CCOCC3)c(C)c2c1	.	.	/	.	.	.
CC(Oc1ccc(F)cc1)C(=O)Nc1nc(-c2ccccn2)cs1 (stereo not drawn)	.	.	.	.	.	.
O=C(c1ccncc1)N1C[C@@H]2[C@H](c3ccccc31)[C@H](CO)N2C(=O)c1ccccc1F	.	.	.	.	/	.
C[C@H](CO)N1C[C@H](C)[C@H](CN(C)C(=O)c2ccccc2)Oc2cc(/C=C/c3ccccc3)ccc2S1(=O)=O	.	.	.	.	.	.
Oc1cc2c(cc1O)C(c1ccccc1)CNCC2 (stereo not drawn)	52	9.5	.	.	.	.
C[C@@H](NC(=O)C[C@@H]1CC[C@H]2[C@@H](COC[C@H](O)CN2C(=O)Nc2cc(Cl)cc(Cl)c2)O1)c1ccccc1	40	.	.	.	.	.
Clc1ccc(CSc2nncn2-c2ccccn2)cc1	/	/	.	/	/	.
O=C(NCC[C@H]1CC[C@H](NS(=O)(=O)c2ccc(F)cc2)[C@H](CO)O1)c1ccccc1F	.	.	.	.	/	/
Cc1ccc(S(=O)(=O)Nc2ccc3c(c2)CC(=O)N([C@@H](C)CO)C[C@H](C)[C@H](CN(C)C(=O)NC(C)C)O3)cc1	.	.	.	.	/	.
Fc1ccccc1NC(=S)Nn1cnnc1	43.7	.	.	.	.	.
Cc1ccccc1S(=O)(=O)N1CCCCN2[C@H](CO)[C@H](c3ccc(-c4cncnc4)cc3)[C@@H]2C1	36.1	.	.	.	/	.
C=CCn1c(SCC(=O)NC(N)=O)nnc1-c1cc2c(s1)CCC(CC)C2 (stereo not drawn)	21.4	/	/	.	.	/
CC=Cc1ccc2n(c1=O)C[C@@H]1[C@@H](CO)[C@H](C(=O)NCc3ccc4c(c3)OCO4)[C@H]2N1C(=O)C1CC1 (mixture of isomers)	.	.	.	.	/	101.1
C[C@H]1CN([C@@H](C)CO)C(=O)c2cc(-c3cccc(F)c3)cnc2O[C@@H]1CN(C)Cc1cccc(F)c1	/	.	.	.	.	/
C/C=C/c1ccc2c(c1)O[C@H](CN(C)C(=O)Nc1cccc(F)c1)[C@H](C)CN([C@@H](C)CO)S2(=O)=O	.	.	.	.	/	.
Cc1ccccc1-n1nnnc1SCC(N)=O	/	/	.	/	/	.
O=C(c1ccc(Cl)cc1)C(Cn1cncn1)C(Sc1ccccc1)c1ccccc1 (stereo not drawn)	/	/	61.3	/	/	.
COc1ccc(S(=O)(=O)Nc2ccc3c(c2)C(=O)N([C@H](C)CO)C[C@H](C)[C@@H](CN(C)C(=O)c2ccccc2)OCCCC[C@H](C)O3)cc1	.	.	/	.	.	.
Cc1ccccc1NC(=S)Nn1cnnc1	.	.	/	.	.	.
O=C(C[C@H]1CC[C@H]2[C@@H](COC[C@@H](O)CN2S(=O)(=O)c2ccccc2Cl)O1)NCc1ccccc1Cl	73	.	.	.	.	.
CCC(C)(C)NC(=O)C(OC(=O)c1ccco1)c1ccccc1F (stereo not drawn)	.	.	.	.	.	.
C[C@H](CO)N1C[C@H](C)[C@H](CN(C)C(=O)Nc2ccc3c(c2)OCO3)Oc2ncc(-c3ccc(F)cc3)cc2C1=O	.	.	.	.	.	90.8
CC(C)N(C(=O)CSc1nnc(CSc2ncccn2)n1C)C(C)C	32.7	.	.	.	.	.
CCC1CN(S(=O)(=O)c2ccc3c(c2)NC(=O)CC(=O)N3)c2cc(Cl)ccc2O1 (stereo not drawn)	23	.	/	.	.	.
C[C@@H]1CN([C@H](C)CO)C(=O)c2cc(NC(=O)CCC(F)(F)F)ccc2O[C@@H](C)CCCCO[C@H]1CN(C)C(=O)Nc1cccc2ccccc12	.	.	.	.	.	.
SMILES	DENV2 CPE	CFTR F508del cor	PGC1a acetyl inh	XiGFP reactiv	FN deposition inh	Cneo AK release
CN(C)c1ccc2c(c1)[C@@H]1C[C@H](CC(=O)NCc3ccc(Oc4ccccc4)cc3)O[C@@H](CO)[C@@H]1O2	.	.	.	.	.	.
C[C@@H]1CN([C@@H](C)CO)C(=O)c2cc(NS(=O)(=O)c3cccs3)ccc2O[C@@H](C)CCCCO[C@H]1CN(C)C(=O)Nc1ccc(F)cc1	.	.	.	.	/	.
COCC(=O)Nc1ccc2c(c1)C(=O)N(C)[C@H]1CC[C@H](CC(=O)NCc3cccc(F)c3)O[C@@H]1CO2	.	.	.	.	.	/
O=C(NCc1nnnn1-c1ccc(Cl)cc1)C(=O)c1c[nH]c2ccccc12	.	11.0	.	.	.	.
O=C(Nc1ccc(Cc2ccncc2)cc1)c1cccs1	31	.	.	.	/	.
Cc1ccc(CN2CC(=O)N3[C@H](CO)[C@@H](c4ccc(-c5ccccc5F)cc4)[C@@H]3C2)cc1	.	.	.	.	.	/
CN(C)c1ccc(Nc2nc(N)c3ccccc3n2)cc1	.	.	/	.	.	.
COc1ccc(-c2nc3c4ccccc4ccn3c2Cc2cccc(Cl)c2)cc1OC	76	.	.	/	.	.
CCC(=O)Nc1ccc2c(c1)C(=O)N(C)C[C@@H](OC)[C@@H](C)CN(C(=O)c1cnccn1)[C@@H](C)CO2	29	.	.	.	.	.
CCCC#Cc1ccc2c(c1)O[C@@H](CN(C)S(=O)(=O)c1cccc(F)c1)[C@H](C)CN([C@@H](C)CO)S2(=O)=O	30	.	.	.	/	.
Cc1ccc(SC(c2ccccc2)C(Cn2cncn2)C(=O)c2ccccc2)cc1 (stereo not drawn)	/	/	.	/	/	.
COc1ccc(NC(=O)N(C)C[C@H]2Oc3c(NC(=O)CCCCCC(=O)Nc4ccccc4N)cccc3C(=O)N([C@@H](C)CO)C[C@@H]2C)cc1	30.0	.	.	.	.	/
C[C@@H]1CN([C@H](C)CO)C(=O)Cc2cc(NC(=O)CCC(F)(F)F)ccc2O[C@@H]1CN(C)Cc1ccc(C(=O)Nc2ccccc2N)cc1	38	.	.	.	.	.
CCCC#Cc1ccc2c(c1)[C@H]1[C@H](CCN1S(=O)(=O)c1cn(C)cn1)[C@H](CO)N2	65	.	.	.	.	/
C[C@@H]1CN([C@H](C)CO)C(=O)CCCn2cc(nn2)CO[C@@H]1CN(C)S(=O)(=O)c1ccc(-c2ccccc2)cc1	.	.	.	.	.	.
CC(C)NC(=O)N(C)C[C@H]1Oc2ccc(NC(=O)CCC(F)(F)F)cc2C(=O)N([C@@H](C)CO)C[C@@H]1C	23.2	.	.	.	/	.
CO[C@@H]1CC[C@@H]2CCOc3ccc(C#N)cc3C(=O)N(C)C[C@@H](OC)[C@H](C)C(=O)N(C)C[C@@H]1O2	.	/	/	.	.	.
CC=Cc1ccc2n(c1=O)C[C@H]1[C@H](CO)[C@@H](C(=O)NCCC)[C@@H]2N1Cc1cccnc1 (mixture of isomers)	.	.	.	.	/	.
